Assay [1] has as its target Estrogen receptor (Bos taurus) (UniProt Q9XSB5+P49884). In words: Relative binding affinity (RBA) for calf uterine estrogen receptor. It counts as protein assay. An outline of the steps: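 Displacement of [³H]estradiol from calf uterine cytosol; incubated 16 h at 4 °C. Dextran-coated charcoal stops incubation; after centrifugation, supernatant radioactivity counted. Six competitor concentrations spanning 50% competition; % bound vs log concentration plotted to obtain concentrations halving binding for unlabeled estradiol and test compound, giving RBA. Mean of four determinations.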

The target in assay [2] is T1, Estrogen receptor (Mus musculus) (UniProt O08537+P19785). The experiment in a line: Anti-uterotrophic effect in mice at 100 ug. It is filed as functional. Summed up: (§1)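 Immature female NMRI mice, 20 days old (15.0 ± 2.5 g), randomized into groups of 10. Compound in olive oil (0.1 mL) injected sc daily for 3 days together with estrone; uteri removed 24 h after the last injection, fixed in Bouin's solution, washed, dried and weighed. Effect expressed as uterus dry weight (mg)/body weight (g) × 100; inhibition of estrone-stimulated growth.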
T1 sequence (O08537 whole entry, looked up): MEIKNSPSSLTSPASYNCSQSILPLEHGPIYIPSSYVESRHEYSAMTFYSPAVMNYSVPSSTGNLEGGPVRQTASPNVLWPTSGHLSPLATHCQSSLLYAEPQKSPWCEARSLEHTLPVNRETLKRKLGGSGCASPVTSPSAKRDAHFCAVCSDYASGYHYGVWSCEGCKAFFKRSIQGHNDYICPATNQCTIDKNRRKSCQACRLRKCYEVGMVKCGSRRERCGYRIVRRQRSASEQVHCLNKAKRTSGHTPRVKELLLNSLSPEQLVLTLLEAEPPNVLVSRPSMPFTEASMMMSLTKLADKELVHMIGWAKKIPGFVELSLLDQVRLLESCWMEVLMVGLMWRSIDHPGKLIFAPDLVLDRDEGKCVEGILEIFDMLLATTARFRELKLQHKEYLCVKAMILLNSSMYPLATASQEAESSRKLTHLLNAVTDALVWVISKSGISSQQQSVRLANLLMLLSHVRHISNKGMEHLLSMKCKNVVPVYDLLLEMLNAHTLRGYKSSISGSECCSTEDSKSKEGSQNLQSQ
T1 sequence (P19785 whole entry, looked up): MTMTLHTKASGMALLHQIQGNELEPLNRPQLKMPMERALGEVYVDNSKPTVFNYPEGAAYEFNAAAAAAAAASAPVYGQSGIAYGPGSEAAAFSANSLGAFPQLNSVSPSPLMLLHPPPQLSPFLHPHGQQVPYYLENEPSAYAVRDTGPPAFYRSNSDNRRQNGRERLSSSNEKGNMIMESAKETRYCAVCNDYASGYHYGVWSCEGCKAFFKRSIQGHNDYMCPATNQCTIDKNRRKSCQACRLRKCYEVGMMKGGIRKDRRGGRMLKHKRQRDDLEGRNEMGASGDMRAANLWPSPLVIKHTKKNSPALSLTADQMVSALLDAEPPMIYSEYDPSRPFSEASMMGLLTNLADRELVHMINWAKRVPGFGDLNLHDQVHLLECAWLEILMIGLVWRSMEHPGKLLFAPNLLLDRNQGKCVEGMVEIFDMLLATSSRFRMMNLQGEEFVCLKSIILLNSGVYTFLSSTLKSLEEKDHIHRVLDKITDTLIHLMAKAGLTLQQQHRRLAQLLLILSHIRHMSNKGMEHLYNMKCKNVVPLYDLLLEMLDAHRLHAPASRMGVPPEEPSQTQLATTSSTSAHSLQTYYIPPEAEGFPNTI

Assay [3] concerns the target T1, Estrogen receptor (Mus musculus). The experiment in a line: Anti-uterotrophic effect in mice at 10 ug. It is filed as functional. Summed up: as §1
Assay [4] shares this target. The experiment in a line: Anti-uterotrophic effect in mice at 0 ug. It counts as functional. An outline of the steps:
as §1

Assay [5] has the same target. In words: Inhibition of estrone-stimulated uterine growth in immature mice at 10 ug. It is filed as functional. An outline of the steps:
as §1

Assay [6] shares this target. The experiment in a line: Anti-uterotrophic effect in mice at 3 ug. It is filed as functional. An outline of the steps: as §1
The target is the same in assay [7]. The experiment in a line: Anti-uterotrophic effect in mice at 30 ug. It counts as functional. An outline of the steps:
as §1

The target is the same in assay [8]. The experiment in a line: Inhibition of estrone-stimulated uterine growth in immature mice at 3 ug. It is filed as functional. Summed up:
as §1

Assay [9] has the same target. The experiment in a line: Inhibition of estrone-stimulated uterine growth in immature mice at 30 ug. It counts as functional. Summed up:
as §1

The target is the same in assay [10]. The experiment in a line: Anti-uterotrophic effect in mice at 300 ug. It is filed as functional. An outline of the steps: as §1
Assay [11] shares this target. In words: Inhibition of estrone-stimulated uterine growth in immature mice at 300 ug. It is filed as functional. Summed up:
as §1

For assay [12] the target is unchanged. In words: Inhibition of estrone-stimulated uterine growth in immature mice at 100 ug. It counts as functional. Summed up: as §1
For assay [13] the target is unchanged.

On to `CC(C)[C@@H](c1cccc(O)c1)[C@@H](c1cccc(O)c1)C(C)C`, for which, in [1], the relative binding affinity (RBA) is 15.
Same read-out and setting: the figure for `CC(C)(C)[C@H](c1cccc(O)c1)[C@H](c1cccc(O)c1)C(C)(C)C` is 0.7; for `CC(C)(C)[C@H](c1ccc(O)cc1)[C@H](c1ccc(O)cc1)C(C)(C)C` it is 1.5; for `CC(C)C[C@H](c1ccc(O)cc1)[C@@H](CC(C)C)c1ccc(O)cc1` it is 1.5.
On to `CC[C@H](c1cccc(O)c1)[C@@H](CC)c1cccc(O)c1`, for which the Effect in [2] was 32.7; in assay [3] it was 34.1; in assay [4], 14.5; in [6] it was 40.1; in [7] it was 30.2. Also, the inhibition – broadly, the share of the control response that was lost under treatment – in assay [2] was found to be 43%; in assay [5], 39%; in assay [8] it was 20%; in assay [9], 51%. Moreover, the relative binding affinity (RBA) in assay [1] came out at 11.
The molecule `CCC(C)[C@@H](c1cccc(O)c1)[C@@H](c1cccc(O)c1)C(C)CC` (stereo partly drawn) had a relative binding affinity (RBA) in assay [1] of 3.
On the same count and under the same terms, as for `CCC(C)[C@@H](c1ccc(O)cc1)[C@@H](c1ccc(O)cc1)C(C)CC` (stereo partly drawn), the figure is 5; as for `CC[C@H](c1ccc(O)cc1)[C@@H](CC)c1ccc(O)cc1`, 25.
As to `CC(C)CC(c1cccc(O)c1)[C@H](CC(C)C)c1cccc(O)c1` (single isomer, unassigned), the Effect in assay [2] came out at 37.9; in [4], 14.5; in assay [7], 40.3; in assay [10], 38.2. In addition, the inhibition was determined as 27% in assay [2], 26% in [11] and 19% in assay [9]. The molecule also showed a relative binding affinity (RBA) in assay [1] of 0.5.
As to `CCC[C@H](c1cccc(O)c1)[C@@H](CCC)c1cccc(O)c1`, the Effect in [2] amounted to 34.7; in assay [3], 42.1; in assay [4] it was 14.5; in assay [7], 40.8; in [10], 33. In addition, the inhibition stood at 37% in [12], 14% in assay [5], 42% in assay [11] and 18% in assay [11] (in the assay text read “30 ug” for “300 ug”). In assay [1], this molecule yielded a relative binding affinity (RBA) of 4.
For `CC(C)[C@@H](c1ccc(O)cc1)[C@@H](c1ccc(O)cc1)C(C)C`, the relative binding affinity (RBA) in [1] came to 30.
Same read-out and setting: as for `CCC[C@H](c1ccc(O)cc1)[C@@H](CCC)c1ccc(O)cc1`, the figure is 8.
Regarding `C[C@]12CC[C@@H]3c4ccc(O)cc4CC[C@H]3[C@@H]1CCC2=O`, the Effect in assay [13] amounted to 46.5.

For the origin of these results see ChEMBL document CHEMBL1123429, “Influence of alkyl chain ramification on estradiol receptor binding affinity and intrinsic activity of 1,2-dialkylated 1,2-bis(4- or 3-hydroxyphenyl)ethane estrogens and antiestrogens” (J Med Chem, 1986).
